In paper PMC8373685 (European journal of medicinal chemistry, 2021):

Columns and labels:
[1] = tested on: TNFα-induced IKKβ-mediated NFκB activity; experiment: κB luciferase reporter assay; format: cell-based; settings: for inhibition of TNFα-induced NFκB activity (SAR, in words): A549 luciferase reporter
MiaPaCa2 cells [2] = experiment: Live/dead cell assay; format: cell-based; settings: 5 and 10 μM for 24h
[3] = Pharmacokinetic studies in mice; format: in vivo, CD1 mice
Outline: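 CD1 mice received test compound orally at 20 mg/kg in DMSO:PEG400:H₂O 1:4:5, or intravenously at 10 mg/kg in DMSO:PEG400:H₂O 1:5:4. Mice were sacrificed at 0.083–24 h (8 time points) and plasma analysed by LC/MS/MS with carbamazepine as internal standard. PK parameters came from non-compartmental analysis; oral bioavailability was derived from oral versus intravenous AUC.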

MiaPaCa2 cells [4] = experiment: Colony formation assay; format: cell-based; settings: 5 μM; compared to DMSO treated cells
Outline: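 MiaPaCa2 cells (1.0×10³) were seeded in 6-well plates and treated 24 h. They were then washed and grown 8–10 days, with medium changed every 3 days. Cells were fixed in 4% paraformaldehyde 15 min and stained with 0.5% crystal violet 2 h at room temperature. Colonies were counted in triplicate from 10x bright-field images against vehicle (DMSO); unpaired t-test.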

[5] = tested on: caspase 3/7 activity in MiaPaCa2 cells; experiment: Caspase 3/7 assay; format: cell-based; settings: 10 μM, 24h
Outline: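 MiaPaCa2 cells were exposed to test compound for 24 h at 0.1% final DMSO, n=3. At 21 h, alamarBlue (1/10 well volume) was added for 3 h and fluorescence read at 560ex/590em. Plates equilibrated 15 min at room temperature, then Caspase-Glo reagent was added and luminescence read 2 h later. Value = (luminescence×100/fluorescence)/DMSO average.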

MiaPaCa2 = experiment: Growth inhibition assay; format: cell-based
Outline: (§1)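 Cell viability was read with PrestoBlue after 72 h incubation with test compound, n=3. Data are average ± SEM.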

MiaPaCa2 cells [6] = experiment: Cell scratch; format: cell-based; settings: 5 μM at 24 and 48h; compared to DMSO
T3M4 = experiment: Growth inhibition assay; format: cell-based; settings: 3-day cell growth assay
Outline: as §1

[7] = tested on: MiaPaCa2 cells subcutaneously implanted; experiment: Pancreatic tumor xenograft model; format: in vivo, athymic nude mice; settings: treated versus vehicle, n = 5
Outline: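 MiaPaCa2 cells (2.5×10⁶, Matrigel 2:1) were implanted s.c. in the flank of athymic nude mice and randomized at day 20 (n=6/group). Arms: vehicle, test compound 40 mg/kg orally daily, gemcitabine 15 mg/kg i.p. every 72 h, or combination. Mice were sacrificed after day 27. On FFPE tumors, Ki-67 was scored as % positive cells over 4 fields, and p-IKKβ by IHC histoscore (proportion 1–5 × intensity 0–3); n=5, unpaired t-test.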

For “1-(4-fluoro-3-(trifluoromethoxy)phenyl)-3-(3-(1-methyl-1H-pyrazol-4-yl)quinoxalin-6-yl)urea [compound 83]”, the “inhibition of TNFα-induced NFκB activity (SAR, in words)” value (shortened to “inhibition … (SAR, in words)”) ([1]; screened at 10μM) was “further improved”.
With “1-(3-(1-methyl-1H-pyrazol-4-yl)quinoxalin-6-yl)-3-(3-(trifluoromethyl)phenyl)urea [compound 79]” the “inhibition … (SAR, in words)” value ([1]; screened at 10μM) was “further improvement of activity”.
With Cn1ccc(-c2cnc3ccc(NC(=O)Nc4ccc(F)c(Br)c4)cc3n2)c1 [compound 86, 1-(3-bromo-4-fluorophenyl)-3-(3-(1-methyl-1H-pyrrol-3-yl)quinoxalin-6-yl)urea] the “inhibition … (SAR, in words)” value ([1]; screened at 10μM) was “loss of activity”.
For “1-(4-fluoro-3-methoxyphenyl)-3-(3-(1-methyl-1H-pyrazol-4-yl)quinoxalin-6-yl)urea [compound 82]”, the “inhibition … (SAR, in words)” value ([1]; screened at 10μM) was “activity was restored”.
In the case of Cn1cc(-c2cnc3ccc(NC(=O)Nc4ccc(F)c(Br)c4)cc3c2)cn1 [compound 85, 1-(3-bromo-4-fluorophenyl)-3-(3-(1-methyl-1H-pyrazol-4-yl)quinolin-6-yl)urea], the “inhibition … (SAR, in words)” value ([1]; screened at 10μM) is reported as “loss of activity”.
With “1-(4-fluoro-3-methylphenyl)-3-(3-(1-methyl-1H-pyrazol-4-yl)quinoxalin-6-yl)urea [compound 81]” the “inhibition … (SAR, in words)” value ([1]; screened at 10μM) was “dramatically reduced the activity”.
In the case of “1-(4-fluoro-3-(trifluoromethyl)phenyl)-3-(3-(1-methyl-1H-pyrazol-4-yl)quinoxalin-6-yl)urea [compound 84]”, the “cell death in live/dead assay” value (MiaPaCa2 cells [2]) is reported as “induced MiaPaCa2 cell death in a dose-dependent manner”, the “increase in oral bioavailability (%F) relative to 13–197” value [3] is reported as ~ 5.7 fold and the “intravenous exposure (AUC0−∞) relative to oral exposure” value ([3]; 10 mg/kg intravenous versus 20 mg/kg oral) is reported as ~ 2.8 fold. The “Tmax and Cmax relative to 13–197” value ([3]; 20 mg/kg oral) was ~ 2.5 times, the “exposure (AUC0−∞) relative to 13–197” value ([3]; 20 mg/kg oral) was ~ 4.3 fold and the “inhibition of colony forming ability” value (MiaPaCa2 cells [4]) was > 50%. The “caspase 3/7 activation” value [5] was “most potently induced caspase activation”, the “caspase 3/7 induction relative to 13–197” value [5] was ~ 4 fold and the growth inhibition (MiaPaCa2; 3-day cell growth assay, MiaPaCa2) was “low-μM potency”. For the same compound, the “potency in inhibiting pancreatic cancer cell growth relative to 13–197” value (MiaPaCa2; cell line not specified at place) was ~ 4 fold, the “inhibition of cell migration” value (MiaPaCa2 cells [6]) was “more effective inhibiting the migration of PDAC cells” and the “IC50 ratio versus 13–197, TNFα-induced NFκB inhibition” value ([1]; 84 versus reported value for 13–197) was ~ 2.5 fold. For the same compound, the IC50 ([1]; read-out: IC50, TNFα-induced IKKβ-mediated NFκB activity, dose-response, dual luciferase reporter assay, n = 3) was 3.3 ± 0.5 µM, the “inhibition … (SAR, in words)” value ([1]; screened at 10μM) was “most potent inhibitor” and the growth inhibition (T3M4) was “low-μM potency”. For the same compound, the “p-IKKβ levels in tumor tissue” value ([7]; immunohistochemistry) was “reduction in p-IKKβ levels” and the “Ki67 staining (proliferation index) in tumor tissue” value [7] was “reduction in Ki67 staining”.
For “1-(3-chloro-4-fluorophenyl)-3-(3-(1-methyl-1H-pyrazol-4-yl)quinoxalin-6-yl)urea [compound 80]”, the “potency in NFκB screen relative to 13–197” value ([1]; screened at 10μM) was ~ 3 fold.
